In ChEMBL document CHEMBL3792291, “Design, synthesis, biological evaluation and docking studies of novel 2-substituted-4-morpholino-7,8-dihydro-5H-thiopyrano[4,3-d]pyrimidine derivatives as dual PI3Kα/mTOR inhibitors” (Eur J Med Chem, 2016):

Biological target: Phosphatidylinositol 4,5-bisphosphate 3-kinase catalytic subunit alpha isoform (Homo sapiens, UniProt P42336)
Assay: Inhibition of PI3Kalpha (unknown origin) using phosphatidylinositol as substrate incubated for 60 mins by Kinase-Glo luminescent kinase assay
Conditions: not given

Phosphatidylinositol 4,5-bisphosphate 3-kinase catalytic subunit alpha isoform, sequence (P42336 whole entry, canonical isoform): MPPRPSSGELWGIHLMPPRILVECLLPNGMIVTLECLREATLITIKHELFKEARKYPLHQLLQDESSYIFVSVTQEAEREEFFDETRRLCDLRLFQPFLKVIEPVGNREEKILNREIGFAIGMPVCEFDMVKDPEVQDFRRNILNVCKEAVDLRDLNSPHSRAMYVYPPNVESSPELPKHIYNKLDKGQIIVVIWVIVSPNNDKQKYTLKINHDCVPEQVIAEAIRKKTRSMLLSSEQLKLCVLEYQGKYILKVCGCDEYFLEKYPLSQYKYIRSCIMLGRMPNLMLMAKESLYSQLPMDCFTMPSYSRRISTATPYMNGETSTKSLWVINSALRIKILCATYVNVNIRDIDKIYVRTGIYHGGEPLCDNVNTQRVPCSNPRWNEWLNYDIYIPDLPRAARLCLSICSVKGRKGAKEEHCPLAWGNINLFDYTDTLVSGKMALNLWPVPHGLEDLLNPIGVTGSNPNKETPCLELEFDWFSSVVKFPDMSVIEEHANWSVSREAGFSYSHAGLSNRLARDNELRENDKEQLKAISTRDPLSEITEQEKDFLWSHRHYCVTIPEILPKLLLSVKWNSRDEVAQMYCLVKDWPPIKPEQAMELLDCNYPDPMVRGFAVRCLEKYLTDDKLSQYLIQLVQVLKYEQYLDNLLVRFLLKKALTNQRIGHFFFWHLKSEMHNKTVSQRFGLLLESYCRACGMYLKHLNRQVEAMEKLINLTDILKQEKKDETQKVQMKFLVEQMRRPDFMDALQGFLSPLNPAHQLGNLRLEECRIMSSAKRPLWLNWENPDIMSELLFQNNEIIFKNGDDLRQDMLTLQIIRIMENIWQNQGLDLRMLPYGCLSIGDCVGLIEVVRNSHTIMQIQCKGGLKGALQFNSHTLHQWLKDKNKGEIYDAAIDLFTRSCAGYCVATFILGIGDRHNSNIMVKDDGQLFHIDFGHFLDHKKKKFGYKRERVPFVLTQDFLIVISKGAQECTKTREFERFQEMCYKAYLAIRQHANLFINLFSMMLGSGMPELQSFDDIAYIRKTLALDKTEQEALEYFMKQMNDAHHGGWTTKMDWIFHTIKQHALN

Compared with `O=C(Nc1ccc(Cl)c(C(F)(F)F)c1)N1CCN(c2nc3c(c(N4CCOCC4)n2)CS(=O)(=O)CC3)CC1`, `O=C(Nc1ccc(Cl)c(C(F)(F)F)c1)N1CCN(c2nc3c(c(N4CCOCC4)n2)CSCC3)CC1` is higher in IC50: 4.23 µM for the first, over 10 µM for the second. The first is the more potent here.

Compared with `O=C(Nc1ccc(F)c(Cl)c1)Nc1ccc(-c2nc3c(c(N4CCOCC4)n2)CSCC3)cn1`, `O=C(Nc1ccc(F)c(Cl)c1)Nc1ccc(-c2nc3c(c(N4CCOCC4)n2)CS(=O)(=O)CC3)cn1` is 9.7-fold higher in IC50: 0.69 µM for the first, 6.72 µM for the second. The first is the more potent here.

Biological target: Serine/threonine-protein kinase mTOR (Homo sapiens, UniProt P42345)
Assay: Inhibition of mTOR (unknown origin) using ULight-4E-BP1 peptide substrate incubated for 1 hr by TR-FRET assay
Conditions: not given

Going from `O=C(Nc1ccc(Cl)c(C(F)(F)F)c1)N1CCN(c2nc3c(c(N4CCOCC4)n2)CS(=O)(=O)CC3)CC1` to `O=C(Nc1ccc(Cl)c(C(F)(F)F)c1)N1CCN(c2nc3c(c(N4CCOCC4)n2)CSCC3)CC1`, the IC50 falls from 9.43 µM to 6.26 µM (1.5-fold).

`O=C(Nc1ccc(F)c(Cl)c1)Nc1ccc(-c2nc3c(c(N4CCOCC4)n2)CSCC3)cn1` and `O=C(Nc1ccc(F)c(Cl)c1)Nc1ccc(-c2nc3c(c(N4CCOCC4)n2)CS(=O)(=O)CC3)cn1` are within 1.5-fold of each other in IC50: 0.86 µM for the first, 0.94 µM for the second.

System: A549
Assay: Cytotoxicity against human A549 cells assessed as reduction in cell viability after 72 hrs by MTT assay
Type: functional, cell-based
Conditions: A549, 72 h

`O=C(Nc1ccc(-c2nc3c(c(N4CCOCC4)n2)CSCC3)cc1)NS(=O)(=O)c1ccc(Cl)cc1` and `O=C(Nc1ccc(-c2nc3c(c(N4CCOCC4)n2)CSCC3)cc1)NS(=O)(=O)c1ccc(F)cc1` cannot be ordered by IC50: over 50 µM for the first, over 50 µM for the second.

`O=C(Nc1ccc(-c2nc3c(c(N4CCOCC4)n2)CS(=O)(=O)CC3)cc1)NS(=O)(=O)c1ccc(Cl)cc1` and `O=C(Nc1ccc(-c2nc3c(c(N4CCOCC4)n2)CS(=O)(=O)CC3)cc1)NS(=O)(=O)c1ccc(F)cc1` cannot be ordered by IC50: over 50 µM for the first, over 50 µM for the second.

First: O=C(Nc1ccccc1)N1CCN(c2nc3c(c(N4CCOCC4)n2)CSCC3)CC1
Second: O=C(Nc1ccc(Br)cc1)N1CCN(c2nc3c(c(N4CCOCC4)n2)CSCC3)CC1
The IC50 of the first is higher: over 50 µM for the first, 39.9 µM for the second.

`O=C(Nc1ccc(-c2nc3c(c(N4CCOCC4)n2)CSCC3)cn1)NS(=O)(=O)c1cccs1` and `O=C(Nc1ccc(-c2nc3c(c(N4CCOCC4)n2)CSCC3)cn1)NS(=O)(=O)c1ccc(F)cc1` are within 1.5-fold of each other in IC50: 46.9 µM for the first, 36.2 µM for the second.

Going from `O=C(Nc1ccc(Cl)c(C(F)(F)F)c1)N1CCN(c2nc3c(c(N4CCOCC4)n2)CS(=O)(=O)CC3)CC1` to `O=C(Nc1ccc(Cl)c(C(F)(F)F)c1)N1CCN(c2nc3c(c(N4CCOCC4)n2)CSCC3)CC1`, the IC50 falls from 6.13 µM to 3.83 µM (1.6-fold).

First: O=C(Nc1ccc(Br)cc1)N1CCN(c2nc3c(c(N4CCOCC4)n2)CS(=O)(=O)CC3)CC1
Second: O=C(Nc1ccccc1)N1CCN(c2nc3c(c(N4CCOCC4)n2)CS(=O)(=O)CC3)CC1
The IC50 of the first is lower: 19 µM for the first, over 50 µM for the second. The first is the more potent here.

First: O=C(Nc1ccccc1)Nc1ccc(-c2nc3c(c(N4CCOCC4)n2)CSCC3)cn1
Second: O=C(Nc1ccc(F)c(Cl)c1)Nc1ccc(-c2nc3c(c(N4CCOCC4)n2)CSCC3)cn1
The IC50 of the first is 4.8-fold lower: 1.27 µM for the first, 6.07 µM for the second.

First: O=C(Nc1ccc(F)c(Cl)c1)Nc1ccc(-c2nc3c(c(N4CCOCC4)n2)CS(=O)(=O)CC3)cn1
Second: O=C(Nc1ccc(Cl)c(C(F)(F)F)c1)Nc1ccc(-c2nc3c(c(N4CCOCC4)n2)CS(=O)(=O)CC3)cn1
The IC50 of the first is lower: 0.52 µM for the first, over 50 µM for the second. The first is the more potent here.

First: O=C(Nc1ccc(-c2nc3c(c(N4CCOCC4)n2)CS(=O)(=O)CC3)cn1)NS(=O)(=O)c1ccc(Cl)cc1
Second: Cc1ccc(S(=O)(=O)NC(=O)Nc2ccc(-c3nc4c(c(N5CCOCC5)n3)CS(=O)(=O)CC4)cn2)cc1
The IC50 of the first is higher: over 50 µM for the first, 42.5 µM for the second.

Compared with `O=C(Nc1ccc(-c2nc3c(c(N4CCOCC4)n2)CSCC3)cn1)NS(=O)(=O)c1ccc(Cl)cc1`, `O=C(Nc1ccc(-c2nc3c(c(N4CCOCC4)n2)CS(=O)(=O)CC3)cn1)NS(=O)(=O)c1ccc(F)cc1F` is lower in IC50: over 50 µM for the first, 22.7 µM for the second. The second is the more potent here.

For `CS(=O)(=O)N1CCN(Cc2cc3nc(-c4cccc5[nH]ncc45)nc(N4CCOCC4)c3s2)CC1` [PICTILISIB], the IC50 was 1.2 µM.

Biological target: Hepatocyte growth factor receptor (Homo sapiens, UniProt P08581)
Conditions: not given

Hepatocyte growth factor receptor, sequence (P08581 whole entry): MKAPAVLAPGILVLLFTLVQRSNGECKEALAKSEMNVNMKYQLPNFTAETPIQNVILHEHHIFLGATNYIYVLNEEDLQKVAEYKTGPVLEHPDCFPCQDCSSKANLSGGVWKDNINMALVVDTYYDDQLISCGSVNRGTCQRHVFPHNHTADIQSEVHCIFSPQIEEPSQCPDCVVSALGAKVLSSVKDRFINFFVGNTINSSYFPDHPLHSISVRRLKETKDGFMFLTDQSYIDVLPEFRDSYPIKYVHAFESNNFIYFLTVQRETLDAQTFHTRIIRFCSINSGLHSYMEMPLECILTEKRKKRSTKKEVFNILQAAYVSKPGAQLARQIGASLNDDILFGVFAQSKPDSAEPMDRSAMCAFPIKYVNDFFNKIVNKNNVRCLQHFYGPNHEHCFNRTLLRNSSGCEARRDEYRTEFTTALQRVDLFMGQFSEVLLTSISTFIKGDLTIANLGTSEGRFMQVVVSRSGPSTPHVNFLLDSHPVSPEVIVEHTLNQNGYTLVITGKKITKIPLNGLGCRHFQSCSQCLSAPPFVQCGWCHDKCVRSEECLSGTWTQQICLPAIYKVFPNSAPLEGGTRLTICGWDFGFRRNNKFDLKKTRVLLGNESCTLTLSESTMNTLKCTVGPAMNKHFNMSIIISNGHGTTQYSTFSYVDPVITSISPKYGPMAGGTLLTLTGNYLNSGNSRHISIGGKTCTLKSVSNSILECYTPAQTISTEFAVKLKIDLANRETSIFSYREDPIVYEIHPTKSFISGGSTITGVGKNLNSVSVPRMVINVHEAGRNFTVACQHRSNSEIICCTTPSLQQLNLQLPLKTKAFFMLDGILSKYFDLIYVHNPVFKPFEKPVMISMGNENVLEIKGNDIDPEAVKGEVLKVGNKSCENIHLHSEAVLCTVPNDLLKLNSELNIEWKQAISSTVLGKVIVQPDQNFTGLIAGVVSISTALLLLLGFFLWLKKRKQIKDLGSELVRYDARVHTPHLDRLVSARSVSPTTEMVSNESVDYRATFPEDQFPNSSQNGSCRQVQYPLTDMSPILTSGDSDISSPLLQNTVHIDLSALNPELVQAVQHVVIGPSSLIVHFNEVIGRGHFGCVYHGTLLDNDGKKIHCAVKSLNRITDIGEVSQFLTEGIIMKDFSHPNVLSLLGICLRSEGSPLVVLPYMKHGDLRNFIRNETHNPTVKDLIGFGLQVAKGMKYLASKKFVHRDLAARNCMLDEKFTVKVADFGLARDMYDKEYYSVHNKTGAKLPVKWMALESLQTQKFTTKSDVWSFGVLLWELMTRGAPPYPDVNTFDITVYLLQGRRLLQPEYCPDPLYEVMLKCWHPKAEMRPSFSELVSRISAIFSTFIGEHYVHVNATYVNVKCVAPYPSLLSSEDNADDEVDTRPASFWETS

`O=C(Nc1ccc(Cl)c(C(F)(F)F)c1)N1CCN(c2nc3c(c(N4CCOCC4)n2)CS(=O)(=O)CC3)CC1` and `O=C(Nc1ccc(Cl)c(C(F)(F)F)c1)N1CCN(c2nc3c(c(N4CCOCC4)n2)CSCC3)CC1` cannot be ordered by IC50: over 10 µM for the first, over 10 µM for the second.

`O=C(Nc1ccc(F)c(Cl)c1)Nc1ccc(-c2nc3c(c(N4CCOCC4)n2)CSCC3)cn1` and `O=C(Nc1ccc(F)c(Cl)c1)Nc1ccc(-c2nc3c(c(N4CCOCC4)n2)CS(=O)(=O)CC3)cn1` cannot be ordered by IC50: over 10 µM for the first, over 10 µM for the second.

System: not listed separately
Assay: Cytotoxicity against human PC3 cells assessed as reduction in cell viability after 72 hrs by MTT assay
Type: functional, cell-based
Conditions: PC-3, 72 h
Summary of the method: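 Cells grown in MEM with 10% FBS. About 4×10³ cells per well, seeded and held 24 h at 37 °C in 5% CO₂. Compounds added at the indicated final concentrations for 72 h. MTT then given for 4 h at 37 °C and formazan dissolved in DMSO. Absorbance read at 492 nm with 630 nm as reference.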

`O=C(Nc1ccc(-c2nc3c(c(N4CCOCC4)n2)CSCC3)cc1)NS(=O)(=O)c1ccc(Cl)cc1` and `O=C(Nc1ccc(-c2nc3c(c(N4CCOCC4)n2)CSCC3)cc1)NS(=O)(=O)c1ccc(F)cc1` cannot be ordered by IC50: over 50 µM for the first, over 50 µM for the second.

`O=C(Nc1ccc(-c2nc3c(c(N4CCOCC4)n2)CS(=O)(=O)CC3)cc1)NS(=O)(=O)c1ccc(Cl)cc1` and `O=C(Nc1ccc(-c2nc3c(c(N4CCOCC4)n2)CS(=O)(=O)CC3)cc1)NS(=O)(=O)c1ccc(F)cc1` cannot be ordered by IC50: over 50 µM for the first, over 50 µM for the second.

`O=C(Nc1ccccc1)N1CCN(c2nc3c(c(N4CCOCC4)n2)CSCC3)CC1` and `O=C(Nc1ccc(Br)cc1)N1CCN(c2nc3c(c(N4CCOCC4)n2)CSCC3)CC1` cannot be ordered by IC50: over 50 µM for the first, over 50 µM for the second.

`O=C(Nc1ccc(-c2nc3c(c(N4CCOCC4)n2)CSCC3)cn1)NS(=O)(=O)c1cccs1` and `O=C(Nc1ccc(-c2nc3c(c(N4CCOCC4)n2)CSCC3)cn1)NS(=O)(=O)c1ccc(F)cc1` cannot be ordered by IC50: over 50 µM for the first, over 50 µM for the second.

`O=C(Nc1ccc(Cl)c(C(F)(F)F)c1)N1CCN(c2nc3c(c(N4CCOCC4)n2)CS(=O)(=O)CC3)CC1` and `O=C(Nc1ccc(Cl)c(C(F)(F)F)c1)N1CCN(c2nc3c(c(N4CCOCC4)n2)CSCC3)CC1` are within 1.5-fold of each other in IC50: 28.7 µM for the first, 26.7 µM for the second.

`O=C(Nc1ccc(Br)cc1)N1CCN(c2nc3c(c(N4CCOCC4)n2)CS(=O)(=O)CC3)CC1` and `O=C(Nc1ccccc1)N1CCN(c2nc3c(c(N4CCOCC4)n2)CS(=O)(=O)CC3)CC1` cannot be ordered by IC50: over 50 µM for the first, over 50 µM for the second.

Going from `O=C(Nc1ccccc1)Nc1ccc(-c2nc3c(c(N4CCOCC4)n2)CSCC3)cn1` to `O=C(Nc1ccc(F)c(Cl)c1)Nc1ccc(-c2nc3c(c(N4CCOCC4)n2)CSCC3)cn1`, the IC50 falls from over 50 µM to 20.5 µM. The second is the more potent here.

First: O=C(Nc1ccc(F)c(Cl)c1)Nc1ccc(-c2nc3c(c(N4CCOCC4)n2)CS(=O)(=O)CC3)cn1
Second: O=C(Nc1ccc(Cl)c(C(F)(F)F)c1)Nc1ccc(-c2nc3c(c(N4CCOCC4)n2)CS(=O)(=O)CC3)cn1
The IC50 of the first is 23-fold lower: 1.41 µM for the first, 32.2 µM for the second.

`O=C(Nc1ccc(-c2nc3c(c(N4CCOCC4)n2)CS(=O)(=O)CC3)cn1)NS(=O)(=O)c1ccc(Cl)cc1` and `Cc1ccc(S(=O)(=O)NC(=O)Nc2ccc(-c3nc4c(c(N5CCOCC5)n3)CS(=O)(=O)CC4)cn2)cc1` cannot be ordered by IC50: over 50 µM for the first, over 50 µM for the second.

`O=C(Nc1ccc(-c2nc3c(c(N4CCOCC4)n2)CSCC3)cn1)NS(=O)(=O)c1ccc(Cl)cc1` and `O=C(Nc1ccc(-c2nc3c(c(N4CCOCC4)n2)CS(=O)(=O)CC3)cn1)NS(=O)(=O)c1ccc(F)cc1F` cannot be ordered by IC50: over 50 µM for the first, over 50 µM for the second.

Going from `CS(=O)(=O)N1CCN(Cc2cc3nc(-c4cccc5[nH]ncc45)nc(N4CCOCC4)c3s2)CC1` [PICTILISIB] to `CNC(=O)c1cc(Oc2ccc(NC(=O)Nc3ccc(Cl)c(C(F)(F)F)c3)cc2)ccn1` [SORAFENIB], the IC50 rises from 0.8 µM to 8.08 µM (10-fold).

System: MCF7
Assay: Cytotoxicity against human MCF7 cells assessed as reduction in cell viability after 72 hrs by MTT assay
Type: functional, cell-based
Conditions: MCF7, 72 h

`O=C(Nc1ccc(-c2nc3c(c(N4CCOCC4)n2)CSCC3)cc1)NS(=O)(=O)c1ccc(Cl)cc1` and `O=C(Nc1ccc(-c2nc3c(c(N4CCOCC4)n2)CSCC3)cc1)NS(=O)(=O)c1ccc(F)cc1` cannot be ordered by IC50: over 50 µM for the first, over 50 µM for the second.

`O=C(Nc1ccc(-c2nc3c(c(N4CCOCC4)n2)CS(=O)(=O)CC3)cc1)NS(=O)(=O)c1ccc(Cl)cc1` and `O=C(Nc1ccc(-c2nc3c(c(N4CCOCC4)n2)CS(=O)(=O)CC3)cc1)NS(=O)(=O)c1ccc(F)cc1` cannot be ordered by IC50: over 50 µM for the first, over 50 µM for the second.

Going from `O=C(Nc1ccccc1)N1CCN(c2nc3c(c(N4CCOCC4)n2)CSCC3)CC1` to `O=C(Nc1ccc(Br)cc1)N1CCN(c2nc3c(c(N4CCOCC4)n2)CSCC3)CC1`, the IC50 falls from over 50 µM to 4.68 µM.

`O=C(Nc1ccc(-c2nc3c(c(N4CCOCC4)n2)CSCC3)cn1)NS(=O)(=O)c1cccs1` and `O=C(Nc1ccc(-c2nc3c(c(N4CCOCC4)n2)CSCC3)cn1)NS(=O)(=O)c1ccc(F)cc1` cannot be ordered by IC50: over 50 µM for the first, over 50 µM for the second.

`O=C(Nc1ccc(Cl)c(C(F)(F)F)c1)N1CCN(c2nc3c(c(N4CCOCC4)n2)CS(=O)(=O)CC3)CC1` and `O=C(Nc1ccc(Cl)c(C(F)(F)F)c1)N1CCN(c2nc3c(c(N4CCOCC4)n2)CSCC3)CC1` are within 1.5-fold of each other in IC50: 5.94 µM for the first, 5.8 µM for the second.

Going from `O=C(Nc1ccc(Br)cc1)N1CCN(c2nc3c(c(N4CCOCC4)n2)CS(=O)(=O)CC3)CC1` to `O=C(Nc1ccccc1)N1CCN(c2nc3c(c(N4CCOCC4)n2)CS(=O)(=O)CC3)CC1`, the IC50 rises from 45.6 µM to over 50 µM.

Going from `O=C(Nc1ccccc1)Nc1ccc(-c2nc3c(c(N4CCOCC4)n2)CSCC3)cn1` to `O=C(Nc1ccc(F)c(Cl)c1)Nc1ccc(-c2nc3c(c(N4CCOCC4)n2)CSCC3)cn1`, the IC50 falls from 46.6 µM to 11.5 µM (4.1-fold).

`O=C(Nc1ccc(F)c(Cl)c1)Nc1ccc(-c2nc3c(c(N4CCOCC4)n2)CS(=O)(=O)CC3)cn1` and `O=C(Nc1ccc(Cl)c(C(F)(F)F)c1)Nc1ccc(-c2nc3c(c(N4CCOCC4)n2)CS(=O)(=O)CC3)cn1` are within 1.5-fold of each other in IC50: 4.82 µM for the first, 4.67 µM for the second.

`O=C(Nc1ccc(-c2nc3c(c(N4CCOCC4)n2)CS(=O)(=O)CC3)cn1)NS(=O)(=O)c1ccc(Cl)cc1` and `Cc1ccc(S(=O)(=O)NC(=O)Nc2ccc(-c3nc4c(c(N5CCOCC5)n3)CS(=O)(=O)CC4)cn2)cc1` cannot be ordered by IC50: over 50 µM for the first, over 50 µM for the second.

Compared with `O=C(Nc1ccc(-c2nc3c(c(N4CCOCC4)n2)CSCC3)cn1)NS(=O)(=O)c1ccc(Cl)cc1`, `O=C(Nc1ccc(-c2nc3c(c(N4CCOCC4)n2)CS(=O)(=O)CC3)cn1)NS(=O)(=O)c1ccc(F)cc1F` is lower in IC50: over 50 µM for the first, 19.7 µM for the second.
